Results reported in ChEMBL document CHEMBL1123566, “Synthesis and cardiac electrophysiological activity of 2- and 3-[(substituted phenyl)alkyl]quinuclidines. Structure-activity relationships” (1987).
Where “and” joins values, the source holds several entries; their conditions need not be identical. Identical values can stand only once.

Experiments:
[1] = species: Canis familiaris; experiment: In vitro electrophysiological evaluation in canine cardiac Purkinje fibres reported as percent change Vmax at 10 uM at concentration range of 0.1-100 uM; Minimal (<10% decrease or increase in Vmax).; assay type: functional, organism-based; details: Canis lupus familiaris, Purkinje fiber
Outline: (§1)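 Canine cardiac Purkinje fibres, intracellular microelectrode recording, paced at a basic cycle length of 1 s. APD95 and Vmax read simultaneously. Compound: 10 mM stock in deionized water, diluted into Tyrode's solution, tested over the stated concentration range. Each fibre used once as its own control. Result is % change from control, given at 10 µM or as the maximum with its concentration. M = <10% decrease or an increase in Vmax.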

[2] = species: Canis familiaris; experiment: In vitro electrophysiological evaluation in canine cardiac ventricular muscle reported as maximum % change for conduction time(CT) at 0.1-10 uM concentration range; concentration at which it occurred is 0.1 uM.; assay type: functional, Canis lupus familiaris, Muscle tissue
Outline: (§2)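 Canine right ventricle and papillary muscle strips in oxygenated Tyrode's solution, fitted with stimulating and recording electrodes. The extra-stimulus conduction-interval method was adapted for in vitro use. FRP and CT were read from a conduction-interval curve before and after various compound concentrations, and expressed as percent change from control. Compounds were taken from 10 mM deionized-water stock into Tyrode's. Each strip was used once as its own control.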

[3] = species: Canis familiaris; experiment: (§3) In vitro electrophysiological activity in canine cardiac occurred is 1 uM.; assay type: functional, Canis lupus familiaris, Heart
[4] = test system: Canis familiaris; experiment: Mean arterial blood pressure was determined by intraduodenal administration of two dosages of 30 mg/kg of compound in anesthetized dogs. Value was reported for experiment 2; assay type: functional, Canis lupus familiaris
Outline: (§4)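 Anesthetized dogs received two intraduodenal doses, the second cumulative (low dose/high dose). Left ventricular FRP and CT were measured 15, 30 and 45 min after dosing. Heart rate and mean blood pressure were taken during nonpacing intervals. Values are percent change from control. The vehicle was 5% dextrose in water/tragacanth. Activity was defined as ≥12% prolongation of FRP or CT.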

[5] = species: Canis familiaris; experiment: In vitro electrophysiological evaluation in canine cardiac ventricular muscle reported as maximum % change for functional refractory period (FRP) at 0.1-10 uM concentration range; concentration at which it occurred is 10 uM.; design: species or system Canis lupus familiaris, Muscle tissue; outline: as §2
[6] = test system: Canis familiaris; experiment: Heart rate was determined by intraduodenal administration of two dosages of 30 mg/kg of compound in anesthetized dogs. Value was reported for experiment 1; assay type: functional, Canis lupus familiaris
Outline: (§5)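 Anesthetized dogs; compound given intraduodenally, generally as two doses, the second a cumulative (high) dose. LV functional refractory period and conduction time measured 15, 30 and 45 min after dosing; heart rate and blood pressure measured during nonpacing intervals. Values are % change from control, given per individual animal. Active if FRP or CT prolonged by ≥12%.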

[7] = species: Canis familiaris; experiment: (§6) In vitro electrophysiological evaluation in canine cardiac occurred is 100 uM.; assay type: functional; details: Canis lupus familiaris; Heart
[8] = test system: Canis familiaris; experiment: Left ventricular refractory period was determined by intraduodenal administration of 30 mg/kg (high dose) of compound in anesthetized dogs. Value was reported for experiment 1; assay type: functional, Canis lupus familiaris, Cardiac ventricle; outline: as §4
[9] = test system: Canis familiaris; experiment: Conduction time was determined by intraduodenal administration of 30 mg/kg (high dose) of compound in anesthetized dogs. Value was reported for experiment 2; assay type: functional, Canis lupus familiaris; outline: as §5
[10] = species: Canis familiaris; experiment: as §6; assay type: functional, organism-based; details: Canis lupus familiaris; Heart
[11] = species: Canis familiaris; experiment: In vitro electrophysiological evaluation in canine cardiac Purkinje fibres reported as % change for action potential duration at a concentration of 10 uM; assay type: functional, Canis lupus familiaris, Purkinje fiber; outline: as §1
[12] = species: Canis familiaris; experiment: (§7) In vitro electrophysiological activity in canine cardiac occurred is 10 uM.; assay type: functional, Canis lupus familiaris, Heart
[13] = species: Canis familiaris; experiment: In vitro electrophysiological evaluation in canine cardiac Purkinje fibres reported as % change for action potential duration at 10 uM at 1-100 uM concentration range; assay type: functional, Canis lupus familiaris, Purkinje fiber; outline: as §1
[14] = test system: Canis familiaris; experiment: Left ventricular refractory period was determined by intraduodenal administration of 10 mg/kg (low dose) of compound in anesthetized dogs. Value was reported for experiment 1; assay type: functional, Canis lupus familiaris, Cardiac ventricle; details: 10 mg/kg; outline: as §4
[15] = test system: Canis familiaris; experiment: Left ventricular refractory period was determined by intravenous administration of two dosages (high/low) of 3 mg/kg of compound in anesthetized dogs. Value was reported for experiment 1; assay type: functional, Canis lupus familiaris, Cardiac ventricle
[16] = species: Canis familiaris; experiment: In vitro electrophysiological evaluation in canine cardiac Purkinje fibres reported as percent change Vmax at 10 uM at concentration range of 1-100 uM; assay type: functional; details: Canis lupus familiaris, Purkinje fiber; outline: as §1
[17] = species: Canis familiaris; experiment: In vitro electrophysiological activity in canine cardiac occurred is 100 uM.; assay type: functional, Canis lupus familiaris, Heart
[18] = test system: Canis familiaris; experiment: Left ventricular refractory period was determined by intraduodenal administration of 30 mg/kg (high dose) of compound in anesthetized dogs. Value was reported for experiment 2; assay type: functional, Canis lupus familiaris, Cardiac ventricle; outline: as §4
[19] = species: Canis familiaris; experiment: as §7; assay type: functional, Canis lupus familiaris, Heart; remark: listed apart in the source
[20] = species: Canis familiaris; experiment: In vitro electrophysiological evaluation in canine cardiac ventricular muscle reported as % change for the functional refractory period (FRP) at 10 uM at concentration range of 0.1-10 uM; design: species or system Canis lupus familiaris, Muscle tissue; outline: as §2
[21] = test system: Canis familiaris; experiment: Left ventricular refractory period was determined by intravenous administration of two dosages (high/low) of 3 mg/kg of compound in anesthetized dogs. Value was reported for experiment 2; assay type: functional, Canis lupus familiaris, Cardiac ventricle
[22] = test system: Canis familiaris; experiment: Mean arterial blood pressure was determined by intraduodenal administration of two dosages of 10 mg/kg of compound in anesthetized dogs. Value was reported for experiment 1; assay type: functional, Canis lupus familiaris; outline: as §4
[23] = species: Canis familiaris; experiment: In vitro electrophysiological evaluation in canine cardiac Purkinje fibres reported as maximum percent change Vmax concentration range of 0.1-10 uM; Minimal (<10% decrease or increase in Vmax).; assay type: functional; details: Canis lupus familiaris; Purkinje fiber; outline: as §1
[24] = test system: Canis familiaris; experiment: Heart rate was determined by intraduodenal administration of two dosages of 10 mg/kg of compound in anesthetized dogs. Value was reported for experiment 2; assay type: functional, Canis lupus familiaris; outline: as §5
[25] = species: Canis familiaris; experiment: as §3; assay type: functional, Canis lupus familiaris, Heart; remark: listed apart in the source
[26] = test system: Canis familiaris; experiment: Conduction time was determined by intraduodenal administration of 30 mg/kg (high dose) of compound in anesthetized dogs. Value was reported for experiment 1; assay type: functional, Canis lupus familiaris; outline: as §5
[27] = species: Canis familiaris; experiment: In vitro electrophysiological evaluation in canine cardiac Purkinje fibres reported as percent change Vmax at 10 uM at concentration range of 0.1-10 uM; Minimal (<10% decrease or increase in Vmax).; assay type: functional; details: Canis lupus familiaris, Purkinje fiber; outline: as §1
[28] = test system: Canis familiaris; experiment: Mean arterial blood pressure was determined by intraduodenal administration of two dosages of 10 mg/kg of compound in anesthetized dogs. Value was reported for experiment 2; assay type: functional, Canis lupus familiaris; outline: as §4
[29] = species: Canis familiaris; experiment: as §6; assay type: functional; details: Canis lupus familiaris; Heart; remark: listed apart in the source
[30] = species: Canis familiaris; experiment: In vitro electrophysiological evaluation in canine cardiac Purkinje fibres reported as percent change Vmax at 10 uM at concentration range of 0.1-100 uM; assay type: functional; details: Canis lupus familiaris, Purkinje fiber; outline: as §1
[31] = species: Canis familiaris; experiment: In vitro electrophysiological evaluation in canine cardiac ventricular muscle reported as % change for conduction time(CT) at 0.1-10 uM concentration range; Minimal (<10% decrease or increase inCT).; assay type: functional, Canis lupus familiaris, Muscle tissue
[32] = test system: Canis familiaris; experiment: Conduction time was determined by intraduodenal administration of 10 mg/kg (low dose) of compound in anesthetized dogs. Value was reported for experiment 1; assay type: functional, Canis lupus familiaris; outline: as §5
[33] = test system: Canis familiaris; experiment: Mean arterial blood pressure was determined by intraduodenal administration of two dosages of 30 mg/kg of compound in anesthetized dogs. Value was reported for experiment 1; assay type: functional, Canis lupus familiaris; outline: as §4
[34] = species: Canis familiaris; experiment: as §6; assay type: functional; details: Canis lupus familiaris; Heart; remark: listed apart in the source
[35] = test system: Canis familiaris; experiment: Heart rate was determined by intraduodenal administration of two dosages of 10 mg/kg of compound in anesthetized dogs. Value was reported for experiment 1; assay type: functional, Canis lupus familiaris; outline: as §5
[36] = species: Canis familiaris; experiment: as §3; assay type: functional, Canis lupus familiaris, Heart; remark: listed apart in the source
[37] = test system: Canis familiaris; experiment: Heart rate was determined by intraduodenal administration of two dosages of 30 mg/kg of compound in anesthetized dogs. Value was reported for experiment 2; assay type: functional, Canis lupus familiaris; outline: as §5
[38] = test system: Canis familiaris; experiment: Conduction time was determined by intraduodenal administration of 10 mg/kg (low dose) of compound in anesthetized dogs. Value was reported for experiment 2; assay type: functional, Canis lupus familiaris; outline: as §5

OC1C2CCN(CC2)C1CCCc1ccc(Cl)cc1 (stereo not drawn)
Vmax [1]: < 10%
CT [2]: 11%
APD95 [3]: 41%
Mean blood pressure [4]: -3%
FRP [5]: 21%
HR [6]: -14%
Vmax [7]: 100%
LV FRP [8]: 3%
CT [9]: 8%
Vmax [10]: -48%
APD95 [11]: 12%
APD95 [12]: 14% and 40%
APD95 [13]: 13%
LV FRP [14]: 4% and 7%
FRP [15]: 12%
Vmax [16]: -13%
APD95 [17]: -24% and -7%
LV FRP [18]: 9%
APD95 [19]: 13%
FRP [20]: 21%
FRP [21]: 8%
Mean blood pressure [22]: 14%
Vmax [23]: < 10%
HR [24]: -7%
APD95 [25]: 25% and 15%
CT [26]: 7%
Vmax [27]: < 10%
Mean blood pressure [28]: 0%
Vmax [29]: 100%
Vmax [30]: -24% and -20%
CT [31]: <10%
CT [32]: 5%
Mean blood pressure [33]: 14%
Vmax [34]: 100%
HR [35]: -6%
APD95 [36]: 30%
HR [37]: -9%
CT [38]: 4%
